From ChEMBL document CHEMBL4364284, “Design, Synthesis, and Efficacy Testing of Nitroethylene- and 7-Nitrobenzoxadiazol-Based Flavodoxin Inhibitors against Helicobacter pylori Drug-Resistant Clinical Strains and in Helicobacter pylori-Infected Mice” (J Med Chem, 2019)
≈ marks a conversion by molar mass, not a printed value. Calls of active or inactive are those of the source. The calls are words filed in the database; no cut-off is given here.

Tests used:
[1] = Therapeutic index, ratio of MCC50 for human HeLa cells to MIC for inhibition of flavodoxin in metronidazole-resistant Helicobacter pylori isolate 2 assessed as reduction in bacterial growth; format: toxicity; settings: read-out: TI
Method in brief: (§1)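 TI is MCC50/MIC. For MCC50, HeLa cells (30 000/well, DMEM with 10% FBS) were exposed to compound at 25–1000 μM final. Viability by XTT at 450/650 nm; MCC50 is the concentration giving 50% lysis from viability curves. Run twice in triplicate.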

[2] = Therapeutic index, ratio of MCC50 for human HeLa cells to MIC for inhibition of flavodoxin in clarithromycin/metronidazole-resistant Helicobacter pylori isolate 4 assessed as reduction in bacterial growth; format: toxicity; settings: read-out: TI; method in brief: as §1
[3] = Therapeutic index, ratio of MCC50 for human HeLa cells to MIC for inhibition of flavodoxin in Helicobacter pylori SS1 assessed as reduction in bacterial growth; format: toxicity; settings: HeLa cells versus Helicobacter pylori SS1, read-out: TI; method in brief: as §1
Staphylococcus aureus = experiment: Effect on growth of Staphylococcus aureus ATCC 1228 after 48 hrs by resazurin-dye based microdilution assay; format: organism-based
[4] = target: T1, Flavodoxin (Helicobacter pylori (strain ATCC 700392 / 26695) (Campylobacter pylori)) (UniProt O25776); experiment: Binding affinity to Helicobacter pylori flavodoxin by thermal upshift assay
T1 sequence (whole entry): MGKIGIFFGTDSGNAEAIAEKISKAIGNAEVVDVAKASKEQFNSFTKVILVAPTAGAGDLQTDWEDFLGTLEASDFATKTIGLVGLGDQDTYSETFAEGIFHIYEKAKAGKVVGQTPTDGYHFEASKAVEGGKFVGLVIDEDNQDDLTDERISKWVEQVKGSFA

Escherichia coli = experiment: Effect on growth of Escherichia coli DH5[alpha] after 48 hrs by resazurin-dye based microdilution assay; format: organism-based
[5] = Therapeutic index, ratio of MCC50 for human HeLa cells to MIC for inhibition of flavodoxin in clarithromycin/metronidazole-resistant Helicobacter pylori isolate 6 assessed as reduction in bacterial growth; format: toxicity; settings: read-out: TI; method in brief: as §1
[6] = Therapeutic index, ratio of MCC50 for human HeLa cells to MIC for inhibition of flavodoxin in Helicobacter pylori ATCC 700392 26695 assessed as reduction in bacterial growth; format: toxicity; settings: HeLa cells versus Helicobacter pylori ATCC 700392 26695, read-out: TI; method in brief: as §1
[7] = Therapeutic index, ratio of MCC50 for human HeLa cells to MIC for inhibition of flavodoxin in metronidazole-resistant Helicobacter pylori isolate 1 assessed as reduction in bacterial growth; format: toxicity; settings: read-out: TI; method in brief: as §1
[8] = Therapeutic index, ratio of MCC50 for human HeLa cells to MIC for inhibition of flavodoxin in rifampicin-resistant Helicobacter pylori isolate 5 assessed as reduction in bacterial growth; format: toxicity; settings: read-out: TI; method in brief: as §1
[9] = target: T1, Flavodoxin (Helicobacter pylori (strain ATCC 700392 / 26695) (Campylobacter pylori)); experiment: Binding affinity to Helicobacter pylori flavodoxin by isothermal titration calorimetric method
[10] = target: T1, Flavodoxin (Helicobacter pylori (strain ATCC 700392 / 26695) (Campylobacter pylori)); experiment: Inhibition of flavodoxin in Helicobacter pylori SS1 assessed as reduction in bacterial growth measured after 48 hrs by resazurin staining-based microdilution method
Method in brief: (§2)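 Broth microdilution in brain heart infusion with 4% FBS. Inoculum diluted to OD600 0.01. Two-fold dilutions from a DMSO stock cover 64–0.031 μg/mL, with DMSO ≤1% v/v. Incubated 48 h at 37 °C under microaerophilic conditions. MIC is the lowest concentration giving complete growth inhibition, read by resazurin colour change and confirmed by spotting on blood agar. Run twice in triplicate.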

[11] = target: T1, Flavodoxin (Helicobacter pylori (strain ATCC 700392 / 26695) (Campylobacter pylori)); experiment: Inhibition of flavodoxin in Mnz-resistant Helicobacter pylori NCTC 11637 ATCC 43504 assessed as reduction in bacterial growth measured after 48 hrs by resazurin staining-based microdilution method; settings: Helicobacter pylori NCTC 11637 = CCUG 17874 = ATCC 43504; method in brief: as §2
[12] = Cytotoxicity against human HeLa cells assessed as reduction in cell viability by XTT assay; format: cell-based; settings: read-out: MCC50
Method in brief: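 HeLa cells grown in DMEM with 10% FBS, penicillin and streptomycin at 37 °C, 5% CO2; 30 000 cells/well. XTT viability read at 450 and 650 nm. MCC50 (50% lysis) came from viability-versus-concentration curves. Two experiments, each in triplicate.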

[13] = Therapeutic index, ratio of MCC50 for human HeLa cells to MIC for inhibition of flavodoxin in metronidazole-resistant Helicobacter pylori isolate 3 assessed as reduction in bacterial growth; format: toxicity; settings: read-out: TI; method in brief: as §1
[14] = target: T1, Flavodoxin (Helicobacter pylori (strain ATCC 700392 / 26695) (Campylobacter pylori)); experiment: Inhibition of flavodoxin in Helicobacter pylori ATCC 700392 26695 assessed as reduction in bacterial growth measured after 48 hrs by resazurin staining-based microdilution method; settings: Helicobacter pylori 26695; method in brief: as §2
[15] = Therapeutic index, ratio of MCC50 for human HeLa cells to MIC for inhibition of flavodoxin in Mnz-resistant Helicobacter pylori NCTC 11637 ATCC 43504 assessed as reduction in bacterial growth; format: toxicity; settings: read-out: TI; method in brief: as §1
[16] = Stability of the compound in DMSO-d6 at pH 1 incubated for 19 hrs under shaking condition by 1H-NMR analysis; format: physicochemical; settings: pH 1, 19 h
[17] = target: T1, Flavodoxin (Helicobacter pylori (strain ATCC 700392 / 26695) (Campylobacter pylori)); experiment: Inhibition of flavodoxin in metronidazole-resistant Helicobacter pylori isolate 2 assessed as reduction in bacterial growth measured after 48 hrs by resazurin staining-based microdilution method
Method in brief: (§3)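 Clinical isolates from gastric biopsies of patients who failed ≥2 therapies; resistance classified by EUCAST breakpoints. […] Read by resazurin colour change as the lowest concentration giving complete growth inhibition.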

[18] = target: T1, Flavodoxin (Helicobacter pylori (strain ATCC 700392 / 26695) (Campylobacter pylori)); experiment: Inhibition of flavodoxin in clarithromycin/metronidazole-resistant Helicobacter pylori isolate 4 assessed as reduction in bacterial growth measured after 48 hrs by resazurin staining-based microdilution method; method in brief: as §3
[19] = target: T1, Flavodoxin (Helicobacter pylori (strain ATCC 700392 / 26695) (Campylobacter pylori)); experiment: Inhibition of flavodoxin in metronidazole-resistant Helicobacter pylori isolate 1 assessed as reduction in bacterial growth measured after 48 hrs by resazurin staining-based microdilution method; method in brief: as §3
[20] = target: T1, Flavodoxin (Helicobacter pylori (strain ATCC 700392 / 26695) (Campylobacter pylori)); experiment: Inhibition of flavodoxin in clarithromycin/metronidazole-resistant Helicobacter pylori isolate 6 assessed as reduction in bacterial growth measured after 48 hrs by resazurin staining-based microdilution method
[21] = Toxicity in NMRI mouse infected with Helicobacter pylori SS1 assessed as change in body weight at 10 to 20 mg/100g, po administered daily via gavage for 8 days starting from 1 week post-infection; format: organism-based; settings: in vivo
Method in brief: (§4)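 Female 6-week-old SPF NMRI mice infected orogastrically with Hp SS1 on days 1 and 3. Compound in 5–10% DMSO/olive oil (100 μL) given by daily oral gavage for 8 days from day 8. Body weight and appetite were monitored during treatment; infected controls received vehicle alone.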

[22] = Toxicity in NMRI mouse infected with Helicobacter pylori SS1 assessed as change in appetite at 10 to 20 mg/100g, po administered daily via gavage for 8 days starting from 1 week post-infection; format: organism-based; settings: in vivo; method in brief: as §4
[23] = Toxicity in NMRI mouse assessed as change in body weight at 10 to 20 mg/100g, po administered daily via gavage for 8 days; format: organism-based; settings: in vivo, 192 h
Helicobacter pylori = experiment: Antibacterial activity against Helicobacter pylori SS1 infected in NMRI mouse assessed as bacterial eradication at 20 mg/100g, po administered daily via gavage for 8 days starting from 1 week post-infection and measured 8 days post-last dose; format: functional, organism-based
Method in brief: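 Female 6-week-old SPF NMRI mice, 7 per condition, infected orogastrically on days 1 and 3 with 100 μL Hp SS1 (5 × 10^8 CFU/mL). From day 8, compound given daily by oral gavage for 8 days in 100 μL of 5–10% DMSO/95–90% olive oil. Sacrificed day 24; stomach homogenate CFU/g counted after 5 days microaerophilic culture at 37 °C. Infected vehicle-treated controls; Mann-Whitney U and unpaired t tests, p ≤ 0.05.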

Row | Compound | selectivity ratio [1] | selectivity ratio [2] | selectivity ratio [3] | Activity (Staphylococcus aureus) | Activity [4] | Activity (Escherichia coli) | selectivity ratio [5] | selectivity ratio [6] | selectivity ratio [7] | selectivity ratio [8] | Activity [9] | MIC [10] [µM] | MIC [11] [µM] | CC50 [12] [µM] | selectivity ratio [13] | MIC [14] [µM] | selectivity ratio [15] | further results
1 | O/N=C/Cc1cc(C(F)(F)F)cc(C(F)(F)F)c1 | 4.2 | 34 | > 2.1 | Non-Toxic | Active | Non-Toxic | 4.2 | > 4.2 | 4.2 | 4.2 | Active | 236 (≈ 64 µg/mL) | 59 (≈ 16 µg/mL) | > 500 | 4.2 | 118 (≈ 32 µg/mL) | > 8.5 | –
2 | COc1ccc(CSc2ccc(N)c3nonc23)cc1 | – | – | – | – | Active | – | – | – | – | – | Active | 13.9 (≈ 3.99 µg/mL) | 27.8 (≈ 7.99 µg/mL) | – | – | 27.8 (≈ 7.99 µg/mL) | – | Stability [16]: Stable; inhibition [17]: Active; inhibition [18]: Active; inhibition [19]: Active; inhibition [20]: Active
3 | Cc1ncc([N+](=O)[O-])n1CCO [METRONIDAZOLE] | – | – | > 345 | Non-Toxic | Active | Non-Toxic | – | > 83 | – | – | Active | 2.9 (≈ 0.496 µg/mL) | 187 (≈ 32 µg/mL) | > 1000 | – | 12 (≈ 2.05 µg/mL) | > 5.3 | –
4 | COc1ccc(C[S+]([O-])c2ccc([N+](=O)[O-])c3nonc23)cc1 (stereo not drawn) | – | – | 15 | Non-Toxic | Active | Non-Toxic | – | 30 | – | – | Active | 12 (≈ 4 µg/mL) | 6 (≈ 2 µg/mL) | 179 | – | 6 (≈ 2 µg/mL) | 30 | –
5 | Cc1ncc(N)n1CCO | – | – | – | Non-Toxic | Active | Non-Toxic | – | > 2.2 | – | – | Active | > 453 | 227 (≈ 32 µg/mL) | > 1000 | – | 453 (≈ 64 µg/mL) | > 4.4 | –
6 | COc1ccc(CSc2ccc([N+](=O)[O-])c3nonc23)cc1 | – | – | – | – | Active | – | – | – | – | – | Active | 0.78 (≈ 0.248 µg/mL) | 1.6 (≈ 0.508 µg/mL) | – | – | 6.3 (≈ 2 µg/mL) | – | Stability [16]: Stable
7 | O=[N+]([O-])CCc1ccccc1 | 4.7 | 605 | > 4.7 | Non-Toxic | Active | Non-Toxic | 4.7 | > 9.4 | 4.7 | 4.7 | Active | 212 (≈ 32 µg/mL) | 212 (≈ 32 µg/mL) | > 1000 | 4.7 | 106 (≈ 16 µg/mL) | > 4.7 | –
8 | NCCc1ccccc1 [PHENETHYLAMINE] | – | – | > 7.6 | Non-Toxic | Active | Non-Toxic | – | > 15 | – | – | Active | 132 (≈ 16 µg/mL) | 66 (≈ 8 µg/mL) | > 1000 | – | 66 (≈ 8 µg/mL) | > 15 | Activity [21]: Non-Toxic; Activity [22]: Non-Toxic; Activity [23]: Non-Toxic
9 | O=[N+]([O-])C1=Cc2cc(Cl)cc(Cl)c2OC1c1ccc(F)cc1 (stereo not drawn) | – | – | – | – | Active | – | – | – | – | – | Active | 0.37 (≈ 0.126 µg/mL) | 0.37 (≈ 0.126 µg/mL) | – | – | 0.37 (≈ 0.126 µg/mL) | – | –
10 | O=[N+]([O-])CCc1cc(C(F)(F)F)cc(C(F)(F)F)c1 | 9 | 9 | > 4.5 | Non-Toxic | Active | Non-Toxic | 9 | > 18 | 9 | 9 | Active | 223 (≈ 64 µg/mL) | 56 (≈ 16.1 µg/mL) | > 1000 | 9 | 56 (≈ 16.1 µg/mL) | > 18 | Activity [21]: Non-Toxic; Activity (Helicobacter pylori): Active; Activity [22]: Non-Toxic; Activity [23]: Non-Toxic
11 | COc1ccc(CS(=O)(=O)c2ccc(N)c3nonc23)cc1 | 10 | 20 | > 10 | Non-Toxic | Active | Non-Toxic | 10 | > 10 | 10 | 10 | Active | 100 (≈ 31.9 µg/mL) | 100 (≈ 31.9 µg/mL) | > 1000 | 20 | 100 (≈ 31.9 µg/mL) | > 10 | –
12 | ONCCc1ccccc1 | – | – | – | Non-Toxic | Active | Non-Toxic | – | – | – | – | Active | > 233 | > 233 | > 1000 | – | > 233 | – | –
13 | COc1ccc(C2(C)SCc3cc(C)c(C)cc3CS2)cc1 | – | – | – | – | Active | – | – | – | – | – | Active | 6.1 (≈ 2.02 µg/mL) | 3 (≈ 0.992 µg/mL) | – | – | 3 (≈ 0.992 µg/mL) | – | Stability [16]: Stable
